Data from paper PMC3286645 (Carbohydrate Research, 2011).
Where two headings read alike, the source gives them in different places.

Tests used:
[1] = Thermogravimetric analysis; assay type: physicochemical; conditions: TGA; for Temperature of solvent loss: 10 °C/min under nitrogen; for Number of water molecules: from weight loss; for Percent weight loss: solvent loss
In short: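 Instrument calibrated with indium and aluminum. 2.5 mg to 4.5 mg of each test compound in an alumina crucible, heated from 25 °C to 200 °C at 10 °C/min under nitrogen flowing at 2 mL/min; weight loss recorded against temperature.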

HaCaT cells = assay: MTS cell viability assay in HaCaT cells; assay type: cell-based, human
Jurkat cells [2] = assay: MTS cell viability assay in Jurkat cells; assay type: cell-based
Hs27 cells = assay: MTS cell viability assay in Hs27 cells; assay type: cell-based
[3] = Differential scanning calorimetry; assay type: physicochemical; conditions: DSC; for Mp (transition from solid crystalline phase to liquid crystalline phase): first phase transition; for Cp (clearing point): liquid crystalline phase to liquid melt phase
In short: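 Dry test compounds kept under vacuum against moisture uptake; 1.0 to 1.5 mg weighed into Tzero aluminum pans sealed with hermetic lids, empty sealed pan as reference. Instrument calibrated with indium for temperature and enthalpy. Scanned 20°C to 250°C at 2.5°C/min; phase transitions taken from the thermograms.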

[4] = cited from earlier work
Jurkat cells [5] = assay: Apoptosis assay; assay type: cell-based
[6] = Solubility of stock solutions in DMSO and in cell culture medium; assay type: physicochemical; conditions: 100 mM stock solution in dimethyl sulfoxide
In short: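 Test compounds and the octylthioglucoside reference were each made up as 100 mM stocks in DMSO. Solubility was judged by eye. An aliquot of each stock was added to cell culture medium, vortexed for 5 sec, centrifuged at 1,400 rpm for 1 min, and checked for precipitate. Stocks that precipitated were diluted further before cytotoxicity testing.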

[7] = HaCaT cells, MTS assay, 20 h exposure
[8] = Jurkat cells, MTS assay, 20 h exposure
[9] = Hs27 cells, MTS assay, 20 h exposure

Row | Compound | Decomposition Temperature [1] [°C] | Temperature of solvent loss [1] [°C] | Number of water molecules [1] | Percent weight loss [1] [%] | toxicity (cell viability) in words (Jurkat cells [2]; [8]) | toxicity (cell viability) in words (Hs27 cells; [9]) | also measured
1 | CCCCCCO[C@@H]1OC[C@@H](O)[C@H](O)[C@H]1O [Compound 9a, Hexyl β-D-xylopyranoside] | 262.8 ± 4.34 | 81.74 ± 0.41 | 0.4 | 2.50±0.66 |  |  | 
2 | CCCCCCCCO[C@@H]1OC[C@@H](O)[C@H](O)[C@H]1O [Compound 9b, Octyl β-D-xylopyranoside] | 267.1 ± 9.15 | 85.32 ± 0.55 | 0.5 | 2.35±0.91 | moderate toxicity | moderate toxicity | toxicity (cell viability) in words (HaCaT cells; [7]): moderate toxicity; Mp (transition from solid crystalline phase to liquid crystalline phase) [3]: 72.5 °C; Cp (clearing point) [3]: 99.4 °C; Cp (clearing point) ([4]; reported previously ref 23): 96.9 °C; Mp (transition from solid crystalline phase to liquid crystalline phase) ([4]; reported previously ref 23): 64.5 °C; Cp (clearing point) ([4]; reported previously ref 24): 103.3 °C; Mp (transition from solid crystalline phase to liquid crystalline phase) ([4]; reported previously ref 24): 67.5 °C
3 | CCCCCCCCCCO[C@@H]1OC[C@@H](O)[C@H](O)[C@H]1O [Compound 9c, Decyl β-D-xylopyranoside] | 277.2 ± 11.5 | 96.63 ± 0.44 | 0.5 | 2.69±0.07 | moderate toxicity | moderate toxicity | toxicity (cell viability) in words (HaCaT cells; [7]): moderate toxicity
4 | O[C@@H]1[C@@H](O)[C@H](OCCC(F)(F)C(F)(F)C(F)(F)C(F)(F)C(F)(F)C(F)(F)F)OC[C@H]1O [Compound 9g, 3,3,4,4,5,5,6,6,7,7,8,8,8-Tridecafluorooctyl β-D-xylopyranoside] |  | 50.57 ± 1.64 | 0.9 | 2.64±0.83 |  |  | toxicity (cell viability) in words (HaCaT cells): moderate toxicity; toxicity (cell viability) in words (Jurkat cells [2]): moderate toxicity; toxicity (cell viability) in words (Hs27 cells): moderate toxicity; mode of cell death (Jurkat cells [5]): apoptosis and not necrosis; Mp (transition from solid crystalline phase to liquid crystalline phase) [3]: 105.1 °C; Cp (clearing point) [3]: 147.0 °C
5 | CCCCCCCCS[C@@H]1O[C@H](CO)[C@@H](O)[C@H](O)[C@H]1O [OTG, octylthioglucoside, reference compound] |  |  |  |  | moderate toxicity | moderate toxicity | solubility in DMSO [6]: readily soluble

Continued, in another order:

Row | Decomposition Temperature [1] [°C] | Temperature of solvent loss [1] [°C] | Number of water molecules [1] | Percent weight loss [1] [%] | Compound | toxicity (cell viability) in words (Jurkat cells [2]; [8]) | toxicity (cell viability) in words (Hs27 cells; [9]) | also measured
6 | 290.4 ± 10.5 | 86.35 ± 0.98 | 0.3 | 1.56±0.09 | CCCCCCCCCCCCO[C@@H]1OC[C@@H](O)[C@H](O)[C@H]1O [Compound 9d, Dodecyl β-D-xylopyranoside] |  |  | 
7 | 294.8 ± 7.15 | 100.1 ± 2.93 | 0.5 | 1.87±1.08 | CCCCCCCCCCCCCCO[C@@H]1OC[C@@H](O)[C@H](O)[C@H]1O [Compound 9e, Tetradecyl β-D-xylopyranoside] |  |  | 
8 |  | 103.4 ± 1.95 | 0.3 | 1.24±0.49 | CCCCCCCCCCCCCCCCO[C@@H]1OC[C@@H](O)[C@H](O)[C@H]1O [Compound 9f, Hexadecyl β-D-xylopyranoside] |  |  | 
